Measured values published in ChEMBL document CHEMBL3351630, “ent-Kaurane diterpenes from the stem bark of Annona vepretorum (Annonaceae) and cytotoxic evaluation” (Bioorg Med Chem Lett, 2014).

Key:
[1] = Cytotoxicity against mouse B16F10 cells after 72 hrs by alamar blue assay; assay type: functional, cell-based; conditions: B16-F10, 72 h
Method in brief: (§1)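 Tumour lines grown in RPMI-1640 with 10% FBS, 2 mM L-glutamine, gentamycin, at 37°C/5% CO2, mycoplasma-free, used in exponential growth. Alamar blue added 4 h before end, absorbance 570/600 nm. IC50 by nonlinear regression, three independent experiments in duplicate.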

HepG2 = experiment: Cytotoxicity against human HepG2 cells after 72 hrs by alamar blue assay; assay type: functional, cell-based; conditions: HepG2, 72 h; method in brief: as §1
[2] = Cytotoxicity against human HL60 cells after 72 hrs by alamar blue assay; assay type: functional, cell-based; conditions: HL-60, 72 h; method in brief: as §1
K562 [3] = experiment: Cytotoxicity against human K562 cells after 72 hrs by alamar blue assay; assay type: functional, cell-based; conditions: K562, 72 h; method in brief: as §1
PBMC = experiment: Cytotoxicity against concanavalin-A stimulated human PBMC after 72 hrs by alamar blue assay; assay type: cell-based
Method in brief: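 ConA 10 µg/mL added at culture start; compounds (0.39–25 µg/mL, DMSO) added after 24 h, 72 h incubation. Alamar blue added 24 h before end, absorbance 570/600 nm. IC50 by nonlinear regression, three independent experiments in duplicate.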

K562 [4] = experiment: Selectivity index, ratio of IC50 for concanavalin-A stimulated human PBMCs to IC50 for human K562 cells
Method in brief: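 SI calculated as IC50 in ConA-stimulated PBMC divided by IC50 in K562, both from 72 h alamar blue assays.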

| SMILES | IC50 [1] | IC50 (HepG2) | IC50 [2] | IC50 (K562 [3]) | IC50 (PBMC) | Ratio IC50 (K562 [4]) |
| --- | --- | --- | --- | --- | --- | --- |
| C=C1C[C@@]23CC[C@@H]4[C@](C)(C=O)[C@H](O)CC[C@@]4(C)[C@@H]2CC[C@H]1C3 | 69.5 µM | 51.3 µM | 32.8 µM | 8.24 µM | 23.8 µM | 2.9 |
| C=C1C[C@@]23CC[C@@H]4[C@](C)(CO)[C@H](O)CC[C@@]4(C)[C@@H]2CC[C@H]1C3 | 82.2 µM | 82.2 µM | 82.2 µM | 82.2 µM | 29.4 µM |  |
| C=C1C[C@@]23CC[C@@H]4C(C)(C)[C@H](O)CC[C@@]4(C)[C@@H]2CC[C@H]1C3 | 66.3 µM | 67.2 µM | 34.2 µM | 10.2 µM | 22.5 µM |  |
| C=C1C[C@@]23CC[C@@H]4C(C)(C)[C@H](OC(C)=O)CC[C@@]4(C)[C@@H]2CC[C@H]1C3 | > 75.7 µM | > 75.7 µM | > 75.7 µM | > 75.7 µM | > 75.7 µM |  |
| C=C1C[C@@]23CC[C@H]4[C@@](C)(CC[C@@H](O)[C@@]4(C)C(=O)O)[C@@H]2CC[C@H]1C3 | > 78.6 µM | > 78.6 µM | 76.1 µM | 63.5 µM | > 78.6 µM |  |
| COc1cccc2c1C(=O)c1c(O)c3c(c(O)c1C2=O)C[C@@](O)(C(=O)CO)C[C@@H]3O[C@H]1C[C@H](N)[C@H](O)[C@H](C)O1 [DOXORUBICIN] | 4.23 µM | 0.42 µM | 1.53 µM | 1.25 µM | 9.36 µM | 7.5 |
| C=C1C[C@@]23CC[C@H]4[C@@](C)(CCC[C@@]4(C)C(=O)O)[C@@H]2CC[C@@H]1C3 [KAURENOIC ACID] | 54.8 µM | 50.7 µM | 44.1 µM | 72.5 µM | 80.8 µM |  |
